# Legend:
# Format in all cases: functional
# [1] = system: Streptococcus pneumoniae; test: Potency index, ratio of azithromycin MIC to compound MIC for erythromycin-resistant Streptococcus pneumoniae A22072 harboring mefA gene
# [2] = system: Bacillus subtilis; test: Antibacterial activity against erythromycin-susceptible Bacillus subtilis ATCC 9372 after 24 hrs by tube-dilution method; details: ATCC 9372, 24 h
# Outline: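 MIC by standard NCCLS broth microdilution. Reference macrolides clarithromycin and azithromycin run alongside.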
# [3] = system: Streptococcus pneumoniae; test: Antibacterial activity against erythromycin-resistant Streptococcus pneumoniae AB11 harboring ermB and mefA genes after 24 hrs by tube-dilution method; details: AB11, 24 h
# Outline: (§1)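 MIC determined by the NCCLS-recommended standard broth microdilution method against erythromycin-resistant S. pneumoniae strains (A22072 mef, B1 erm, AB11 erm plus mef) and methicillin-resistant S. aureus ATCC43300.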
# [4] = system: Streptococcus pneumoniae; test: Potency index, ratio of clarithromycin MIC to compound MIC for erythromycin-resistant Streptococcus pneumoniae A22072 harboring mefA gene
# [5] = system: Streptococcus pyogenes; test: Antibacterial activity against erythromycin-susceptible Streptococcus pyogenes after 24 hrs […]
# [6] = system: Streptococcus pneumoniae; test: Antibacterial activity against erythromycin-resistant Streptococcus pneumoniae B1 harboring ermB gene after 24 hrs by tube-dilution method; details: B1, 24 h; outline: as §1
# [7] = system: Staphylococcus aureus; test: Antibacterial activity against methicillin-resistant Staphylococcus aureus ATCC 43300 after 24 hrs by tube-dilution method; details: ATCC 43300, 24 h; outline: as §1
# [8] = system: Pseudomonas aeruginosa; test: Antibacterial activity against penicillin-susceptible Pseudomonas aeruginosa ATCC 27853 incubated for 24 hrs by […]; details: ATCC 27853, 24 h
# [9] = system: Streptococcus pneumoniae; test: Antibacterial activity against erythromycin-resistant Streptococcus pneumoniae A22072 harboring mefA gene after 24 hrs by […]; details: A22072, 24 h
# [10] = system: Staphylococcus aureus; test: Antibacterial activity against erythromycin-susceptible Staphylococcus aureus ATCC 25923 after 24 hrs by […]; details: ATCC 25923, 24 h
# [11] = system: Escherichia coli; test: Antibacterial activity against penicillin-susceptible Escherichia coli ATCC 25922 incubated for 24 hrs by […]; details: ATCC 25922, 24 h
# [12] = system: Streptococcus pyogenes; test: Antibacterial activity against erythromycin-resistant Streptococcus pyogenes R1 after 24 hrs by tube-dilution method; details: R1, 24 h
smiles,measurement,setting,value
CC[C@H]1OC(=O)[C@H](C)[C@@H](OC(=O)Cc2cccnc2)[C@H](C)[C@@H](O[C@@H]2O[C@H](C)C[C@H](N(C)C)[C@H]2O)[C@](C)(OC)C[C@@H](C)C(=O)[C@H](C)[C@@H](OC(=O)NCCNC(=O)c2ccc([N+](=O)[O-])cc2)[C@]1(C)O,Ratio,[1],8
same,MIC,[2],2 µg/mL
same,MIC,[3],8 µg/mL
same,Ratio,[4],4
same,MIC,[5],0.03 µg/mL
same,MIC,[6],32 µg/mL
same,MIC,[7],128 µg/mL
same,MIC,[8],64 µg/mL
same,MIC,[9],0.5 µg/mL
same,MIC,[10],1 µg/mL
same,MIC,[11],64 µg/mL
same,MIC,[12],> 128 µg/mL
CC[C@H]1OC(=O)[C@H](C)C(=O)[C@H](C)[C@@H](O[C@@H]2O[C@H](C)C[C@H](N(C)C)[C@H]2O)[C@](C)(OC)C[C@@H](C)C(=O)[C@H](C)[C@@H](OC(=O)NCCNC(=O)C#Cc2ccc(F)cc2)[C@]1(C)O,MIC,[2],2 µg/mL
same,MIC,[3],64 µg/mL
same,MIC,[5],1 µg/mL
same,MIC,[6],128 µg/mL
same,MIC,[7],128 µg/mL
same,MIC,[8],> 128 µg/mL
same,MIC,[9],2 µg/mL
same,MIC,[10],16 µg/mL
same,MIC,[11],> 128 µg/mL
same,MIC,[12],> 128 µg/mL
CC[C@H]1OC(=O)[C@H](C)[C@@H](OC(=O)Cc2cccnc2)[C@H](C)[C@@H](O[C@@H]2O[C@H](C)C[C@H](N(C)C)[C@H]2O)[C@](C)(OC)C[C@@H](C)C(=O)[C@H](C)[C@@H](OC(=O)NCCNC(=O)/C=C/c2ccc([N+](=O)[O-])cc2)[C@]1(C)O,MIC,[2],4 µg/mL
same,MIC,[3],8 µg/mL
same,MIC,[5],0.125 µg/mL
same,MIC,[6],32 µg/mL
same,MIC,[7],64 µg/mL
same,MIC,[8],128 µg/mL
same,MIC,[9],1 µg/mL
same,MIC,[10],8 µg/mL
same,MIC,[11],128 µg/mL
same,MIC,[12],> 128 µg/mL
CC[C@H]1OC(=O)[C@H](C)C(=O)[C@H](C)[C@@H](O[C@@H]2O[C@H](C)C[C@H](N(C)C)[C@H]2O)[C@](C)(OC)C[C@@H](C)C(=O)[C@H](C)[C@@H](OC(=O)NCCNC(=O)C#Cc2cccc3ccccc23)[C@]1(C)O,MIC,[2],1 µg/mL
same,MIC,[3],128 µg/mL
same,MIC,[5],0.5 µg/mL
same,MIC,[6],128 µg/mL
same,MIC,[7],64 µg/mL
same,MIC,[8],> 128 µg/mL
same,MIC,[9],1 µg/mL
same,MIC,[10],16 µg/mL
same,MIC,[11],> 128 µg/mL
same,MIC,[12],64 µg/mL
CC[C@H]1OC(=O)[C@H](C)C(=O)[C@H](C)[C@@H](O[C@@H]2O[C@H](C)C[C@H](N(C)C)[C@H]2O)[C@](C)(OC)C[C@@H](C)C(=O)/C(C)=C/[C@]1(C)O,MIC,[2],128 µg/mL
same,MIC,[3],> 128 µg/mL
same,MIC,[5],> 16 µg/mL
same,MIC,[6],> 128 µg/mL
same,MIC,[7],> 128 µg/mL
same,MIC,[8],64 µg/mL
same,MIC,[9],64 µg/mL
same,MIC,[10],> 128 µg/mL
same,MIC,[11],> 128 µg/mL
same,MIC,[12],> 128 µg/mL
CC[C@H]1OC(=O)[C@H](C)C(=O)[C@H](C)[C@@H](O[C@@H]2O[C@H](C)C[C@H](N(C)C)[C@H]2O)[C@](C)(OC)C[C@@H](C)C(=O)[C@H](C)[C@@H](OC(=O)NCCNC(=O)C#Cc2ccc(Cl)cc2Cl)[C@]1(C)O,MIC,[2],1 µg/mL
same,MIC,[3],128 µg/mL
same,MIC,[5],1 µg/mL
same,MIC,[6],128 µg/mL
same,MIC,[7],128 µg/mL
same,MIC,[8],> 128 µg/mL
same,MIC,[9],2 µg/mL
same,MIC,[10],16 µg/mL
same,MIC,[11],> 128 µg/mL
same,MIC,[12],128 µg/mL
CC[C@H]1OC(=O)[C@H](C)[C@@H](O[C@H]2C[C@@](C)(OC)[C@@H](O)[C@H](C)O2)[C@H](C)[C@@H](O[C@@H]2O[C@H](C)C[C@H](N(C)C)[C@H]2O)[C@](C)(OC)C[C@@H](C)C(=O)[C@H](C)[C@@H](O)[C@]1(C)O [CLARITHROMYCIN],MIC,[2],0.25 µg/mL
same,MIC,[3],128 µg/mL
same,MIC,[5],0.03 µg/mL
same,MIC,[6],> 128 µg/mL
same,MIC,[7],> 128 µg/mL
same,MIC,[8],64 µg/mL
same,MIC,[9],2 µg/mL
same,MIC,[10],0.25 µg/mL
same,MIC,[11],64 µg/mL
same,MIC,[12],> 128 µg/mL
CC[C@H]1OC(=O)[C@H](C)[C@@H](OC(=O)Cc2cccnc2)[C@H](C)[C@@H](O[C@@H]2O[C@H](C)C[C@H](N(C)C)[C@H]2O)[C@](C)(OC)C[C@@H](C)C(=O)[C@H](C)[C@@H](OC(=O)NCCNC(=O)C#Cc2ccc(C)cc2)[C@]1(C)O,MIC,[2],2 µg/mL
same,MIC,[3],32 µg/mL
same,MIC,[5],0.25 µg/mL
same,MIC,[6],64 µg/mL
same,MIC,[7],128 µg/mL
same,MIC,[8],> 128 µg/mL
same,MIC,[9],1 µg/mL
same,MIC,[10],8 µg/mL
same,MIC,[11],> 128 µg/mL
same,MIC,[12],> 128 µg/mL

# Source: ChEMBL document CHEMBL4118255, “Synthesis and antibacterial evaluation of novel 11-O-aralkylcarbamoyl-3-O-descladinosylclarithromycin derivatives” (2018)
